Screening results: PubChem, several laboratories
SKN-1 inh: inhibitors of C. elegans SKN-1; C. elegans VP596 Pgst-4::GFP/RFP ratio, acrylamide-induced, 24 h; inhibition, % at 21.8 µM; 360,000 tested, 0.49% active;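 active = interference check ratio from 0.5 to 1.5 plus GFP to RFP signal ratio inhibition reaching or exceeding a fixed threshold, cut at about 30% in these data, passing the limit was not always enough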
bovine MsrA act: activators of bovine methionine sulfoxide reductase A. purified bovine MsrA, absorbance read-out. activation, % at 10.6 µM. 360,000 tested, 0.3% active. AID 602163; in the data active = activation above about 7.5%;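 note: 0% = vehicle and 100% = reference activator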
MsrA inh: bovine MsrA inhibition | purified bovine MsrA, absorbance read-out | inhibition, % at 15.5 µM | 360,000 tested, 0.75% active | AID 651718; in the data active = inhibition above about 4.5%;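 note: 0% = vehicle wells with enzyme and 100% = reference inhibitor wells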
MT1-MMP act inh: blocks activation of human MT1-MMP; HT1080 RFP-PRO-GFP cells, GFP/RFP ratio fluorescence, overnight; percent of plate control window, DMSO zero; GFP/RFP ratio change, % at 20 µM; 360,000 tested, 0.061% active;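 active = GFP/RFP ratio change of at least 30% with cell ATP level not reduced by more than half and red fluorescence within 50% of control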
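Material: RFP-PRO-GFP reporter HT1080 cells. Dosing: single-point 20 µM compound, 1% DMSO. Controls: DMSO and RFP-L50D-GFP cell wells. Timing: cells overnight before dosing, compound overnight, 37 °C, 5% CO2. Measure: GFP/RFP fluorescence ratio.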
p-CIP stab down: p/CIP protein destabilization; Q05BA5; F442A p/CIP-EGFP cells, EGFP fluorescence, 16 h; decrease of EGFP signal, % at 10 µM; 290,000 tested, 0.01% active; AID 1984;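 active = EGFP signal decrease of at least 30% at 10 µM or well 3 SD below plate mean, unless failing retest; inactive = the rest, including hits failing retest or dose response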
Numbers without * were called inactive; / = no result given. Rows were chosen to be rich in hits. Some 1.6% of all compounds tested hit in one or more screens of this group.

SMILES	SKN-1 inh	bovine MsrA act	MsrA inh	MT1-MMP act inh	p-CIP stab down
CCOc1ccccc1NC(=O)CSc1ncnc2c1oc1ccccc12	34*	-8	-1	-2	-14
Cc1ccc(CSc2nc3ccccc3c(=O)n2Cc2ccco2)cc1	38*	2	-1	-2	-5
O=c1[nH][nH]c2c(N=Cc3ccccc3O)ccc(F)c12	42*	-4	/	2	4
CC(NC(=O)C(NC(=O)OCc1ccccc1)C(C)O)C(=O)OCc1ccccc1 (stereo not drawn)	/	/	-1	/	/
C/C(=N/OCc1ccc(Br)cc1)c1ccccn1	54*	-11	-1	0	-4
Cc1ccc(-c2cc(C(=O)N/N=C/c3c(C)nn(-c4ccccc4)c3C)[nH]n2)cc1	47*	-5	1	15	-26
CN1OC[C@@H]2CN[C@H](c3ccc(N4CCCCC4)cc3)C[C@@H]21	/	/	-1	/	/
CC(C)(C)Nc1nc(SCC(=O)Nc2ccccc2)nc(N2CCOCC2)n1	10	-6	0	-9	-9
Clc1ccccc1-c1nc(-c2cccnc2)no1	34*	-4	1	-5	5
S=C(SCc1nc(-c2ccc(Cl)cc2)no1)N1CCSCC1	/	/	1	/	/
CC(C)Oc1cccc(C(=O)Nc2ccc(CN3CCOCC3)cc2)c1	35*	-4	-1	1	-5
CCCNC(=O)C1(C)CCCN(Cc2noc(-c3c(C)noc3C)n2)C1 (stereo not drawn)	18	2	0	0	/
Cn1c(=O)c(=O)n(C)c2cc([N+](=O)[O-])c([N+](=O)[O-])cc21	3	2	5.1*	6	-1
Cn1cccc([N+](=O)[O-])c1=O	-11	-9	2	-6	/
COc1cc(/C=N/n2nnnc2N)ccc1OC(C)=O	-9	-2	2	-2	-3
CSc1ccc(C2Nc3ccccc3-c3cc(C)nn32)cc1 (stereo not drawn)	44*	-1	0	5	-13
O=C(CN1C(=O)NC2(CCCC2)C1=O)Nc1cc(S(=O)(=O)N2CCOCC2)ccc1OCC(F)(F)F	40*	-7	-1	2	-3
CN(C)c1ccc(-c2sc(Nc3ccccc3)n[n+]2-c2ccc(F)cc2)cc1	-3	0	1	-3	9
CC(=O)Nc1ccc(NC(=O)C2Cc3c(-c4cccc(F)c4)ccnc3O2)cc1 (stereo not drawn)	37*	2	0	1	/
O=C(Nc1cccnc1)c1ccc([N+](=O)[O-])s1	11	13*	2	10	/
CCOC(=O)C1CSCCS(=O)(=O)N1Cc1cccc(F)c1 (stereo not drawn)	/	/	1	/	/
COc1ccccc1CNC(=O)C1CCN(C(=O)N(C)C)CC1	35*	-2	-2	1	8
CC(C)CC(=O)Nc1ccc(Nc2ccccc2)cc1	35*	-1	0	3	-8
C[C@@H]1COc2cc(NCCCN3CCOCC3)ccc2S(=O)(=O)N1	/	/	-1	/	/
CCn1c(O)c(C=Nc2ccccc2)sc1=S	/	/	4	/	2
SMILES	SKN-1 inh	bovine MsrA act	MsrA inh	MT1-MMP act inh	p-CIP stab down
COc1cccc(C2Nc3ccc4ccccc4c3C3=C2C(=O)CC(C)(C)C3)c1OCC(=O)O (stereo not drawn)	35*	-3	0	-3	-3
Nc1nonc1-c1nc2ccccc2n1CC(=O)O	4	-4	1	-3	6
O=[N+]([O-])c1ccc(Nc2nccc(Cl)n2)cc1	45*	-2	2	-2	/
CCC(C)Nc1nc(N)c([N+](=O)[O-])c(NCCO)n1 (stereo not drawn)	1	-5	3	1	-8
C[C@@H]1ON(C)[C@H]2C[C@H]3c4[nH]c5c(-c6ccc(C(F)(F)F)cc6)cccc5c4CCN3C(=O)[C@@H]12	/	/	0	/	/
O=C(c1cccc(F)c1)N1CCN(c2cccc(C(F)(F)F)c2)CC1	39*	2	0	1	-1
COc1ccc(-c2cccc3c4c([nH]c23)[C@@H]2C[C@H]3[C@@H](C(=O)N2CC4)[C@H](C)ON3C)cc1	/	/	0	/	/
NC(=O)[C@@H]1CCCN1C(=O)[C@@H](Cc1ccccc1)NC(=O)[C@H]1O[C@@H](n2ccc(=O)[nH]c2=O)[C@H](O)[C@@H]1O	/	/	-1	/	/
COC(=O)[C@]12C[C@H](CC(=O)NCc3ccc(OC)c(OC)c3)C(=O)N(CCC3=CCCCC3)C1=C[C@H](C(C)(C)C)O[C@@H]2C	/	/	0	/	/
Nc1nnc(CC(=O)N/N=C/c2ccc(-c3ccc(F)cc3)o2)s1	15	-3	6.1*	1	-15
CCOc1cc(S(=O)(=O)NCCc2ccccc2C)c(OCC)cc1-n1cnnn1	6	4	2	7	4
O=C(Nc1ccccc1F)c1ccc([N+](=O)[O-])s1	-2	-1	4	2	2
COc1cc2c(c(OC)c1OC)C1(CCCCC1)CC2NCC=C(C)C (stereo not drawn)	/	/	0	/	/
Fc1ccc(-c2cnn3c(-c4ccncc4)ccnc23)cc1	41*	-3	0	1	-4
COCCn1cc(C(=O)NCc2cccs2)c2c3ccccc3n(C)c2c1=O	41*	-3	0	0	10
N#C/C(=C\c1cccc(O)c1)C(=O)Nc1ccc2c(c1)OCCO2	5	-2	1	1	10
O=C(NCC(c1cccnc1)N1CCN(c2ccc(F)cc2)CC1)c1ccc2c(c1)OCO2 (stereo not drawn)	42*	3	1	1	-8
CCOCC(=O)Nc1cccc(Br)c1	37*	-2	-1	-2	5
Clc1ccc(N=c2ssnc2Cl)cc1	92*	-2	2	-1	8
CC(C)c1ccc(-c2nc3ccccc3s2)cc1	46*	-2	-1	-5	-6
O=Nc1ccc(Br)cn1	/	/	0	/	/
O=C(NCc1n[nH]c(=S)n1-c1ccc(F)cc1)c1ccc(S(=O)(=O)N2CCOCC2)cc1	38*	-2	1	8	-5
COc1ccccc1-c1nnc(SCC(=O)Nc2ccc(Cl)cc2Cl)o1	15	1	1	-2	-2
Cc1ccccc1-c1nnc(-c2ccccc2C)o1	46*	-1	-1	0	0
O=C(N[C@@H](Cc1cccnc1)C(=O)N1CCC[C@H]1C(=O)NC1CCCC1)c1ccccc1	/	/	0	/	/
COC(=O)C1=C(C)N(C)C(=NCc2ccc3c(c2)OCO3)NC1c1cccc(Cl)c1 (stereo not drawn)	/	/	0	/	/
O=C1OCCN1C(=O)[C@H]1[C@H](c2ccc([N+](=O)[O-])cc2)C(c2ccc(F)cc2)=NN1c1ccc(Br)cc1	12	-12	4.7*	/	/
Fc1ccc(CNc2nc(-c3ccccc3)nc3ccccc23)cc1	46*	-3	1	1	-1
COC(=O)C1=C(C)N(Cc2ccc(C(F)(F)F)cc2)C(=NCc2ccccc2C(F)(F)F)NC1c1ccc(Cl)cc1 (stereo not drawn)	/	/	0	/	/
Fc1cccc(F)c1/C=C/c1ccc2ccccc2n1	51*	-10	1	-1	10
